23 compounds from ChEMBL document CHEMBL1133588 (J Med Chem, 2000) can be followed below.

Each structure is given as a SMILES string.

Common to all, as to type: tissue-based
The target in test [1] is T1, Muscarinic acetylcholine receptor M1 (Rattus norvegicus, UniProt P08482).
T1 sequence (P08482 whole entry): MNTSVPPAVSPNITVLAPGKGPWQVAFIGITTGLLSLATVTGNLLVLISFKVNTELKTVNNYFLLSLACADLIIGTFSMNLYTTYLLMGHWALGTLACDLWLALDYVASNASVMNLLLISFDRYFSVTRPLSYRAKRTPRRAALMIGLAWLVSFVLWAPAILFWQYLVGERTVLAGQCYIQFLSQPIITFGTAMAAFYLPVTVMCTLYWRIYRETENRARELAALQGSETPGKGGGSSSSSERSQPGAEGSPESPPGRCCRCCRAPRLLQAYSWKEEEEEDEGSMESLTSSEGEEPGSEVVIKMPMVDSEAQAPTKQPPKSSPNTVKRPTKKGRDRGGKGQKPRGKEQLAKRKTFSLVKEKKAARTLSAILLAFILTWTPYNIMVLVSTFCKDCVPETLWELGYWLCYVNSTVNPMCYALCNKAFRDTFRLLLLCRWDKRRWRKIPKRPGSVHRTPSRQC
The test is described as follows: Binding affinity at Muscarinic acetylcholine receptor M1 in Rat brain homogenate by [3H]pirenzepine displacement.

Test [2] has as its target T1, Muscarinic acetylcholine receptor M1. The experiment in a line: Compound is tested for displacement of [3H]pirenzepine at […] in Rat brain homogenate. Put shortly:
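Whole rat brain minus cerebellum, homogenised in 10 mM Tris-HCl/320 mM sucrose pH 7.4; 10000g pellet. Binding in 10 mM Tris-HCl with 5 mM MgCl2, […], [3H]pirenzepine 3 nM final, 1 h at 37 °C. Competitor 0.01 nM–100 µM. Filtration through PEI-soaked GF/B filters. At least three experiments in triplicate; Ki from nonlinear curve fitting.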

Test [3] concerns the target Sodium-dependent dopamine transporter (Rattus norvegicus, UniProt P23977). The experiment in a line: Displacement of [3H]WIN-35428 from the dopamine transporter in rat caudate putamen. Put shortly:
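Male Sprague-Dawley rat caudate putamen, fresh washed membranes in Krebs-HEPES pH 7.4, 0.5% w/v. Filtration on BSA-soaked GF/B filters. Three experiments in triplicate; Ki from nonlinear least-squares fitting of pooled replicates.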

Sodium-dependent dopamine transporter, sequence (P23977 whole entry): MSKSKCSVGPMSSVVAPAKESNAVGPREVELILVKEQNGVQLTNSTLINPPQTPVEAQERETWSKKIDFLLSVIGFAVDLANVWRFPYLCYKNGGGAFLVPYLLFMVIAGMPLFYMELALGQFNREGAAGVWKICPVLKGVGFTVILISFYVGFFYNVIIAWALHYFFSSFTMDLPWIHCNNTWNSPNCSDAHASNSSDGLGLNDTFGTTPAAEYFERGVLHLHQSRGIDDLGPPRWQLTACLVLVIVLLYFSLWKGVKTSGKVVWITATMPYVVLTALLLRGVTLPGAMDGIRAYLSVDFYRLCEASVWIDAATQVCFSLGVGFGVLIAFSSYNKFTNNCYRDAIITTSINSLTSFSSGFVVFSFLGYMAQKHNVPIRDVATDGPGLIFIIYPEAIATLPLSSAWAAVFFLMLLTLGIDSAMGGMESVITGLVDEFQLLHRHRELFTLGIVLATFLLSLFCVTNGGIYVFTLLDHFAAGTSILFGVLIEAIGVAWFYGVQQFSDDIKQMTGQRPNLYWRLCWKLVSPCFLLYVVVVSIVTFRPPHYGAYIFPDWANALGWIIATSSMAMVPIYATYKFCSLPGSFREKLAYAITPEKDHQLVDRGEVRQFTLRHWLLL

For `CCCCN1C2CCC1CC(OC(c1ccc(F)cc1)c1ccc(F)cc1)C2` (stereo not given), the Ki in test [1] is 399 nM. In other words, the sub-micromolar range.
The compound `Fc1ccc(CCCN2C3CCC2CC(OC(c2ccc(F)cc2)c2ccc(F)cc2)C3)cc1` (stereo not given) yielded a Ki in test [2] of 686 nM.
`Fc1ccc(CN2C3CCC2CC(OC(c2ccc(F)cc2)c2ccc(F)cc2)C3)cc1` (stereo not given) showed a Ki in test [2] of 1540 nM.
Compound `Fc1ccc(C(OC2CC3CCC(C2)N3)c2ccc(F)cc2)cc1` (stereo not given) had a Ki in test [1] of 203 nM.
In the case of `Fc1ccc(C(OC2CC3CCC(C2)N3Cc2cccc3ccccc23)c2ccc(F)cc2)cc1` (stereo not given), the Ki in test [3] was found to be 367 nM; in test [1], 1790 nM.
As for `Fc1ccc(C(OC2CC3CCC(C2)N3CCCc2ccccc2)c2ccc(F)cc2)cc1` (stereo not given), the Ki in test [2] was 312 nM.
`Fc1ccc(C(OC2CC3CCC(C2)N3Cc2ccccc2)c2ccc(F)cc2)cc1` (stereo not given) gave a Ki in test [2] of 1030 nM.
With `C=CCCN1C2CCC1CC(OC(c1ccc(F)cc1)c1ccc(F)cc1)C2` (stereo not given), the Ki in test [3] was 31.9 nM; in test [1] it was 278 nM.
With `O=[N+]([O-])c1ccc(-c2ccc(COCCN3C4CCC3CC(OC(c3ccc(F)cc3)c3ccc(F)cc3)C4)cc2)cc1` (stereo not given), the Ki in test [2] came to 460 nM.
In the case of `CC[C@H](CN1C2CCC1CC(OC(c1ccc(F)cc1)c1ccc(F)cc1)C2)c1ccccc1` (stereo not given in full), the Ki in test [3] came to 228 nM; in test [1] it was 2360 nM.
As to `C[C@@H](CN1C2CCC1CC(OC(c1ccc(F)cc1)c1ccc(F)cc1)C2)c1ccccc1` (stereo not given in full), the Ki in test [3] was 477 nM; in test [1], 392 nM.
For `CC[C@@H](CN1C2CCC1CC(OC(c1ccc(F)cc1)c1ccc(F)cc1)C2)c1ccccc1` (stereo not given in full) the same measures were 400 nM and 1440 nM.
In the case of `C[C@H](CN1C2CCC1CC(OC(c1ccc(F)cc1)c1ccc(F)cc1)C2)c1ccccc1` (stereo not given in full), the values for the Ki in test [3] and in test [1] were 301 nM and 1900 nM, respectively.
In the case of `Fc1ccc(C(OC2CC3CCC(C2)N3Cc2ccc(Cl)c(Cl)c2)c2ccc(F)cc2)cc1` (stereo not given), the results for the Ki in test [3] and in test [1] were 392 nM and 3880 nM, respectively.
As for `CC(C)[C@H](N)CN1C2CCC1CC(OC(c1ccc(F)cc1)c1ccc(F)cc1)C2` (stereo not given in full), the figures for the Ki in test [3] and in test [1] were 29.5 nM and 4020 nM, respectively.
For `Fc1ccc(C(OC2CC3CCC(C2)N3C/C=C/c2ccccc2)c2ccc(F)cc2)cc1` (stereo not given), the Ki in test [3] turned out to be 86.4 nM; in test [2], 401 nM.
In test [1], `Nc1ccc(CCCCN2[C@@H]3CC[C@H]2C[C@@H](OC(c2ccc(F)cc2)c2ccc(F)cc2)C3)cc1` yielded a Ki of 134 nM.
In test [1], `O=[N+]([O-])c1ccc(CCCCN2[C@@H]3CC[C@H]2C[C@@H](OC(c2ccc(F)cc2)c2ccc(F)cc2)C3)cc1` returned a Ki of 299 nM.
In the case of `NCCN1[C@@H]2CC[C@H]1C[C@@H](OC(c1ccc(F)cc1)c1ccc(F)cc1)C2`, the results for the Ki in test [3] and in test [1] were 13.9 nM and 1250 nM, respectively.
For the compound `Fc1ccc(C(O[C@H]2C[C@H]3CC[C@@H](C2)N3CCc2c[nH]c3ccccc23)c2ccc(F)cc2)cc1`, the inhibition constant Ki in test [3] is 44.6 nM; in test [2], 3280 nM.
In turn, `C=CCN1C2CCC1CC(OC(c1ccc(F)cc1)c1ccc(F)cc1)C2` (stereo not given) registered a Ki in test [1] of 177 nM. In other words, the sub-micromolar range.
Consider `CC(C)[C@@H](N)CN1C2CCC1CC(OC(c1ccc(F)cc1)c1ccc(F)cc1)C2` (stereo not given in full), for which the Ki in test [3] was 56.4 nM; in test [1] it was 2180 nM.
In test [2], `Fc1ccc(C(OC2CC3CCC(C2)N3CC2CC2)c2ccc(F)cc2)cc1` (stereo not given) displayed a Ki of 257 nM.
